# Assays:
# [1] = molecular target: T1, Peroxisome proliferator-activated receptor gamma (Mus musculus) (UniProt P37238); assay: Agonist activity at mouse PPARgamma expressed in HEK293 cells co-expressing with Gal4 reporter vector assessed as fold activation after 24 hrs by dual-luciferase reporter assay; type: cell-based
# T1 sequence (whole entry): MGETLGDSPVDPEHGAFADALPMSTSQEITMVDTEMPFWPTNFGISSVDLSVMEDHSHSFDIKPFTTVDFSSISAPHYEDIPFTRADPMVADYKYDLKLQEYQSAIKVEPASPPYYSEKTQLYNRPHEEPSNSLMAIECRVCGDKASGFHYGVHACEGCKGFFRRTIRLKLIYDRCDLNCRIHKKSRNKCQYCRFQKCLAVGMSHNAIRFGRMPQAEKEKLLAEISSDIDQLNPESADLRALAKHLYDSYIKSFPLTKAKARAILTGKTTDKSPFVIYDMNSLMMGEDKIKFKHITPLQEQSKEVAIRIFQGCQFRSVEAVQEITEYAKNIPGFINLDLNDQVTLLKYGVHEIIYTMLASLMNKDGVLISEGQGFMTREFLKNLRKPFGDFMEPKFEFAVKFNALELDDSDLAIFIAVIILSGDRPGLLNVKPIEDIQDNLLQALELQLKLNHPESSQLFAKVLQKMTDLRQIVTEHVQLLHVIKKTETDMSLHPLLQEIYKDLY
# Outline: (§1)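 HEK-293 cells grown in DMEM with 10% FBS at 37 °C under 5% CO2 and plated at 1 × 10^4 cells/well. Cells co-transfected with pCMX-Gal-mPPARγ-LBD and MH100×4TK-Luc reporter, using Renilla as internal control. Compounds added at a range of concentrations for 24 h, then dual-luciferase read-out. EC50 is the concentration giving half-maximal fold activation; Emax is the maximal fold activation. Means ± SD from four independent experiments.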
# [2] = molecular target: T2, Peroxisome proliferator-activated receptor gamma (Mus musculus, UniProt P37238); assay: Agonist activity at mouse PPARgamma expressed in HEK293 cells co-expressing with Gal4 reporter vector after 24 hrs by dual-luciferase reporter assay; type: cell-based; outline: as §1
# T2 sequence (P37238 whole entry): T1 sequence (whole entry)
# [3] = Inhibition of Saccharomyces cerevisiae alpha-glucosidase
Structure (SMILES),Emax [1],EC50 [2],IC50 [3]
C=C1[C@@H](CC/C(C)=C/CO)[C@@]2(C)CCC[C@](C)(C(=O)O)[C@@H]2[C@H](OC(=O)c2ccccc2)[C@H]1OC(C)=O,24.7,0.9 µM,–
CC(=O)O[C@@H]1[C@@H](OC(=O)c2ccccc2)[C@@H]2[C@](C)(CCC[C@@]2(C)C(=O)O)[C@H](CC/C(C)=C/CO)[C@@]12CO2,–,> 100 µM,–
C=C1[C@@H](CC/C(C)=C/CO)[C@@]2(C)CCC[C@](C)(C(=O)O)[C@@H]2[C@H](OC(=O)c2ccccc2)[C@H]1O,–,> 100 µM,–
COc1ccc(-c2oc3cc(O)cc(O)c3c(=O)c2O[C@@H]2O[C@H](COC(=O)/C=C/c3ccc(O)cc3)[C@@H](O)[C@H](O)[C@H]2O)cc1OC,–,> 100 µM,–
O=c1cc(-c2ccc(O)cc2)oc2c([C@@H]3OC[C@H](O)[C@H](O)[C@H]3O)c(O)cc(O)c12,–,> 100 µM,–
COc1ccc(-c2cc(=O)c3c(O)c(OC)c(O)c(OC)c3o2)cc1O,2,4.3 µM,–
CN(CCOc1ccc(CC2SC(=O)NC2=O)cc1)c1ccccn1 (centres undefined),11.8,–,–
C[C@@]12CC[C@]3(C1)[C@H](CC2=O)C[C@@H](OC(=O)c1ccccc1)[C@@H]1[C@]3(C)CCC[C@]1(C)C(=O)O [4-EPI-SCOPADULCIC ACID B],–,> 100 µM,14.6 µM
C[C@H]1O[C@H](O[C@H]2[C@H](O)[C@@H](O)[C@@H](O[C@H]3[C@H](O)[C@@H](O)C(O)O[C@@H]3CO)O[C@@H]2CO)[C@H](O)[C@@H](O)[C@@H]1N[C@H]1C=C(CO)[C@@H](O)[C@H](O)[C@H]1O (some centres undefined) [ACARBOSE],–,–,3760 µM
O=c1cc(-c2ccc(O)cc2)oc2cc(O)cc(O)c12 [APIGENIN],3.4,24.9 µM,–
C=C(C)[C@@H]1CC[C@]2(C(=O)O)CC[C@]3(C)[C@H](CC[C@@H]4[C@@]5(C)CC[C@H](O)C(C)(C)[C@@H]5CC[C@]43C)[C@@H]12 [BETULINIC ACID],–,> 100 µM,–
COc1c(O)cc2oc(-c3ccc(O)cc3)cc(=O)c2c1O [HISPIDULIN],11.3,7.3 µM,–
COc1c(O[C@@H]2O[C@H](CO)[C@@H](O)[C@H](O)[C@H]2O)cc2oc(-c3ccc(O)cc3)cc(=O)c2c1O [HISPIDULOSIDE],–,> 100 µM,–
O=c1cc(-c2ccc(O)c(O)c2)oc2cc(O)cc(O)c12 [LUTEOLIN],7.6,2.3 µM,–
COc1ccc(-c2cc(=O)c3c(O)c(OC)c(O[C@@H]4O[C@H](CO[C@@H]5O[C@@H](C)[C@H](O)[C@@H](O)[C@H]5O)[C@@H](O)[C@H](O)[C@H]4O)cc3o2)cc1 [PECTOLINARIN],–,> 100 µM,–
C=C1C[C@@H](OC(=O)c2ccccc2)[C@@H]2[C@](C)(CCC[C@@]2(C)C(=O)O)[C@@H]1CC/C(C)=C/CO [SCOPARIC ACID A],–,> 100 µM,–
O=c1cc(-c2ccc(O)cc2)oc2cc(O)c(O)c(O)c12 [SCUTELLAREIN],3.4,16.4 µM,–

# From ChEMBL document CHEMBL3351408, “Bioactive diterpenoids and flavonoids from the aerial parts of Scoparia dulcis” (J Nat Prod, 2014)
